The source made the active and inactive calls. No cut-off for these calls is given here.
Legend:
BJeLR [1] = assay: Cytotoxicity against human BJeLR cells expressing RAS G12V mutant at 10 uM at 12 hrs by trypan blue staining; type: functional, cell-based
BJeLR [2] = assay: Cytotoxicity against human BJeLR cells expressing RAS G12V mutant at 10 uM at 24 hrs by trypan blue staining; type: functional, cell-based
BJeH [3] = assay: Cytotoxicity against human BJeH cells expressing wild type RAS at 10 uM after 24 hrs by trypan blue staining; type: functional, cell-based
BJeH [4] = assay: Induction of reactive oxygen species production in human BJeH cells expressing wild type RAS after 6 hrs by DCF-based flow cytometric analysis; type: functional, cell-based
BJeLR [5] = assay: Induction of reactive oxygen species production in human BJeLR cells expressing RAS G12V mutant after 6 hrs by DCF-based flow cytometric analysis; type: functional, cell-based
[6] = molecular target: E3 ubiquitin-protein ligase Mdm2 (Homo sapiens) (UniProt Q00987); assay: Inhibition of wild type Mdm2 at 20 ug/mL after 2 hrs by cell-based luciferase assay
Chain of E3 ubiquitin-protein ligase Mdm2 (Homo sapiens) (Q00987 whole entry, looked up): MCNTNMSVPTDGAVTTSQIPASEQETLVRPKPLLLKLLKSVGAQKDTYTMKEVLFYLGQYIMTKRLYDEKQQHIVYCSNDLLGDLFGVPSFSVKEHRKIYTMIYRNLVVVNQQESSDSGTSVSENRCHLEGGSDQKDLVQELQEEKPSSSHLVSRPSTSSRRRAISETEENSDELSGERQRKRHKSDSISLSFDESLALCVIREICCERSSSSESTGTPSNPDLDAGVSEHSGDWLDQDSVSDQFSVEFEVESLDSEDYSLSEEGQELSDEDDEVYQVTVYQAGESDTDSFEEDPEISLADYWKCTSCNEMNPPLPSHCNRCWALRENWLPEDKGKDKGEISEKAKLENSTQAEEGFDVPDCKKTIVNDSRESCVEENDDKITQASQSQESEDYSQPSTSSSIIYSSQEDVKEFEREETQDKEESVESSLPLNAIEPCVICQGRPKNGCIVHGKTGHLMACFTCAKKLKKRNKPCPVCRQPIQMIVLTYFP

[7] = system: E3 ubiquitin-protein ligase Mdm2 (Homo sapiens), Q00987 [C464A]; assay: Inhibition of Mdm2 C464A mutant at 20 ug/mL after 2 hrs by cell-based luciferase assay
Chain of E3 ubiquitin-protein ligase Mdm2 (Homo sapiens), Q00987 [C464A] (Q00987 whole entry C464A): as the sequence (Q00987 whole entry, looked up) above, with C464A counted along it

HT-1080 = assay: Cytotoxicity against human HT1080 cells after 48 hrs by alamar blue assay; type: functional; conditions: HT-1080, 48 h, read-out: LC50 (the source's name)
RKO = assay: Cytotoxicity against human RKO cells after 48 hrs by alamar blue assay; type: functional; conditions: read-out: LC50 (the source's name)
MCF7 = assay: Cytotoxicity against human MCF7 cells after 48 hrs by alamar blue assay; type: functional; conditions: MCF7, 48 h, read-out: LC50 (the source's name)
U2OS [8] = assay: Cytotoxicity against human U2OS cells after 48 hrs by alamar blue assay; type: functional; conditions: read-out: LC50 (the source's name)
[9] = Cytotoxicity against human HT1299 cells after 48 hrs by alamar blue assay; type: functional; conditions: HT1299, 48 h, read-out: LC50 (the source's name)
[10] = Cytotoxicity against human BJeLR cells expressing RAS G12V mutant after 48 hrs by alamar blue assay; type: functional, cell-based; conditions: read-out: LC50 (the source's name)
BJeH [11] = assay: Cytotoxicity against human BJeH cells expressing wild type RAS at 20 ug/mL after 48 hrs by alamar blue assay; type: functional, cell-based
U2OS [12] = assay: Cytotoxicity against human U2OS cells at 20 ug/mL after 48 hrs by alamar blue assay; type: functional, cell-based
[13] = Ratio of MEL24 LC50 to compound LC50 for human BJeLR cells expressing RAS G12V mutant; type: functional
BJeLR [14] = assay: Cytotoxicity against human BJeLR cells expressing RAS G12V mutant at 0.57 uM at 12 hrs by trypan blue staining; type: functional, cell-based
Outline: (§1)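 Time-course in BJ-TERT/LT/ST/RAS^V12 cells exposed for the designated times to erastin (10 µM), test compound (30 µM) or RSL3 (0.57 µM) to follow onset of death. Data representative of duplicate experiments.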

BJeLR [15] = assay: Cytotoxicity against human BJeLR cells expressing RAS G12V mutant at 0.57 uM at 24 hrs by trypan blue staining; type: functional, cell-based; outline: as §1
BJeH [16] = assay: Cytotoxicity against human BJeH cells expressing wild type RAS at 568 nM after 24 hrs by trypan blue staining; type: functional, cell-based
[17] = Cytotoxicity against human BJeH cells expressing wild type RAS after 48 hrs by alamar blue assay; type: functional, cell-based; conditions: read-out: LC50 (the source's name)
BJeLR [18] = assay: Cytotoxicity against human BJeLR cells expressing RAS G12V mutant at 20 ug/mL after 48 hrs by alamar blue assay; type: functional, cell-based
BJeH [19] = assay: Cytotoxicity against human BJeH cells expressing wild type RAS at 1 uM after 24 hrs by trypan blue staining; type: functional, cell-based
BJeLR [20] = assay: Cytotoxicity against human BJeLR cells expressing RAS G12V mutant at 1 uM after 24 hrs by trypan blue staining; type: functional, cell-based
BJeH [21] = assay: Induction of apoptosis in human BJeH cells expressing wild type RAS assessed as caspase 7 activation after 28 hrs by Apo-One assay; type: functional, cell-based
Outline: (§2)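 BJ-TERT and BJ-TERT/LT/ST/RAS(V12) cells given compound as a two-fold, 14-point dilution series for 28 h. Alamar blue then added for viability, and caspase 3/7 activation detected by Apo-ONE in the same wells.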

BJeLR [22] = assay: Induction of apoptosis in human BJeLR cells expressing RAS G12V mutant assessed as caspase 7 activation after 28 hrs by Apo-One assay; type: functional, cell-based; outline: as §2
BJeLR [23] = assay: Induction of apoptosis in human BJeLR cells expressing RAS G12V mutant assessed as caspase 3 activation after 28 hrs by Apo-One assay; type: functional, cell-based; outline: as §2
BJeH [24] = assay: Induction of apoptosis in human BJeH cells expressing wild type RAS assessed as caspase 3 activation after 28 hrs by Apo-One assay; type: functional, cell-based; outline: as §2

Compound | inhibition [6] | inhibition [7] | CC50 (HT-1080) | CC50 (RKO) | CC50 (MCF7) | CC50 (U2OS [8]) | CC50 [9] | CC50 [10] | Activity (BJeH [11]) | CC50 [17] | further results
CCOc1ccccc1-n1c(C(C)N2CCN(C(=O)COc3ccc(Cl)cc3)CC2)nc2ccccc2c1=O (centres undefined) | – | – | – | – | – | – | – | – | – | – | Activity (BJeLR [1]): Active; Activity (BJeLR [2]): Active; Activity (BJeH [3]): inactive; Activity (BJeH [4]): Active; Activity (BJeLR [5]): Active
CC(CC1C(=O)N(C)C(=O)N(C)C1=O)C1c2c(c3ccccc3n2C(=O)OC(C)(C)C)CCN1C(=O)OC(C)(C)C (centres undefined) | inactive | inactive | 14.6 µM | 11.4 µM | 9.8 µM | 12.1 µM | 16.9 µM | 35.2 µM | inactive | – | –
CN1C(=O)C(C2NC=Cc3c2[nH]c2ccccc32)C(=O)N(C)C1=O (centres undefined) | inactive | inactive | 16 µM | 25 µM | 61.7 µM | – | 61.7 µM | 12.9 µM | inactive | – | Activity (U2OS [12]): inactive; Ratio [13]: 2
COC(=O)c1ccc(C2c3[nH]c4ccccc4c3CC(C(=O)OC)N2C(=O)CCl)cc1 (centres undefined) | – | – | – | – | – | – | – | – | – | – | Activity (BJeLR [14]): Active; Activity (BJeLR [15]): Active; Activity (BJeH [16]): inactive; Activity (BJeH [4]): Active; Activity (BJeLR [5]): Active
CC(CO)C1c2[nH]c3ccccc3c2CCN1C(=O)OC(C)(C)C (centres undefined) | inactive | inactive | 46 µM | 16 µM | 22.1 µM | 17.8 µM | 24.8 µM | – | – | 60.7 µM | Activity (BJeLR [18]): inactive
CN[C@@H]1C[C@H]2O[C@@](C)([C@@H]1OC)n1c3ccccc3c3c4c(c5c6ccccc6n2c5c31)C(=O)NC4 | – | – | – | – | – | – | – | – | – | – | Activity (BJeH [19]): Active; Activity (BJeLR [20]): Active
CC(C=O)C1c2c(c3ccccc3n2C(=O)OC(C)(C)C)CCN1C(=O)OC(C)(C)C (centres undefined) | inactive | inactive | 13.7 µM | 7.7 µM | 11.4 µM | 10 µM | 46.7 µM | 46.7 µM | inactive | – | –
CCOC(=O)C(C)C1c2c(c3ccccc3n2C(=O)OC(C)(C)C)CCN1C(=O)OC(C)(C)C (centres undefined) | inactive | inactive | 25.2 µM | 9.9 µM | 9.5 µM | 14.1 µM | 42.3 µM | – | inactive | – | Activity (BJeLR [18]): inactive
COC(OC)C1c2[nH]c3ccccc3c2CCN1C(=O)OCc1ccccc1 (centres undefined) | inactive | inactive | – | 22.3 µM | 6.5 µM | 10.2 µM | 52.6 µM | 10.2 µM | – | 52.6 µM | –
CN1C(=O)C(C2NCCc3c2[nH]c2ccccc32)C(=O)N(C)C1=O (centres undefined) | inactive | inactive | 16.5 µM | 30.9 µM | 31.2 µM | 29.4 µM | 32.8 µM | 23.3 µM | – | 32.2 µM | Activity (BJeH [21]): Active; Activity (BJeLR [22]): Active; Activity (BJeLR [23]): Active; Activity (BJeH [24]): Active
